Variants at the floor of the assay were thinned out.
B1: tRNA (parent)
chain: GUUCCGUUGGCGUAAUGGUAACGCGUCUCCCUCCUAAGGAGAAGACUGCGGGUUCGAGUCCCGUACGGAACG

Variants of: B1
Assay: yeast fitness relative to wild type (ratio to wild type); higher = fitter; tRNA-Arg(CCU), competitive growth, 37 C, YPD
In short: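 The tRNA-Arg(CCU) gene variants were made by chemical synthesis with a 3% per-site mutation rate at 69 sites and inserted at the native genomic locus of Saccharomyces cerevisiae. After pooling, the strains were competed in YPD at 37°C for 24 hours in six parallel replicates. Gene amplicons from the start population and each end population were read by 100-nucleotide paired-end sequencing, and Darwinian fitness relative to wild type was taken from genotype frequency changes. Genotypes needed ≥ 100 starting reads, and estimates < 0.5 were set to 0.5.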

Variant	yeast fitness
GUUCCGUUGCCGUAAUGGUAACGCGUCUCCCUCCUAAGGGGAAGACUGCGGGUUCGAGUCCGGUACGGAACG	≤ 0.5
GUUCCGUUGCCGUAAUGGUAACGCGUCUCCCUCCUAUGGAGAAGGCUGCGGGUUCGAGUCCCGUAUGGAACG	≤ 0.5
GUUCCGUUGCCGUAAUGGUGACGCGCCUCCCUCCUAAGGAGAAGAUUGCGGGUUCGAGUCCCGUACGGAACG	≤ 0.5
GUUCCGUUGCGGAAAUGGUAACGCGUCUCCCUCCUGAGGAGAAGACUGCGGGUUUGAGUCCCGUACGGAACG	≤ 0.5
GUUCCGUUGCCGUAAUGGUACCGCGCCUCCAUCCUAAGGAGUAGACUGCGGGUUCGAGUCCCGUACGGAACG	≤ 0.5
GUUCCGUUGCAGUAAUGGUAACGCGUCUCCCUCCUAAGGAGAAGACUGCGGGUUCGAGUCCCGUACGGAACG	0.6
GUUCCGUUGCCGUAAUGGUGCCGCGUAUCCCUCCUAAGGAGAAGACUGUGGGUACGAGUCCCGUACGGACCG	0.653
GUUCCGUUGCUGUAAUGGUAACGCGUCUCGCUCCUAAGGAGAAGACUACGGGUACGAGUCCCGUACGUAACG	≤ 0.5
GUUCCGUUGCCGUAAUGGUAACGCGUCUCCCUCCUAGGGAGAAGACUGCGGAUUGGAGUCCCGUACGGAACG	0.567
GUUCCGUUGCCGUAAUGGUAACGCGUCUCCCUCCUAAGGAGAGGACUGCGGCUUCGAGUCCUAUACGGAACG	0.531
GUUCCGUUGCGGUAAUGGUAAAGCGUCUCGCUCCUAAGGAGAAGACUGCGGGAUCGAGUCCCGUACGGAACG	0.653
GUUCCGUUGCUGUAAUGGUAAGGCGUGUCCCUGCUAAGGAGCAGACUGCGGGUUCGAGUCCCGUACGGAACG	≤ 0.5
GUUCCGUUGCGGUAAUGGUAACGGGUCUCCCUCCUAAGGAGAAGACUCCGGGUUCGAGUCCCGUACGGAACG	≤ 0.5
GUUCCGUUGCCGUAAUGGUACCGCGGCUCCCUCUUAAGGGGAAGACUGCGAGUUCGAGUCCCGUACGGAACG	0.598
GUUCCGUUGCUGUAAUGGUAACGCGUCUGCCUCCUAAGGAGAAGACUGCGGGUUUGAGUCCCGUACGGAACG	0.556
GUUCCGUUGCCGUAAUGGUAACGCGUCUCCCUCCUAAGGAGAAGCCUGCGGGUUCGAGCCCCGUACGGAACG	≤ 0.5
GUUCCGUUGCCGUAAUGGUAGCGCGUCUCACUCCUAACGAGAAGAUUGCGGGUUCGAGUCCCGUACGGACCG	0.869
GUUCCGUUGCGGUAAUGGUAACGGGUCUCCCUCCUAAGGAGAAGACUGCGGGUUCGAGUCCCGUACAGAACG	≤ 0.5
GUUCCGUUGCCGUAUUGGUAACGCGUCUCCCUCCUAUGGAGAAGCCCGCGGCUUCGAGUCCCGUACGGAACG	≤ 0.5
GUUCCGUUGCCGUAUUGGUAACGCGUCUGCCUCCUAAGGAGAAGAUUGCGCGUUCGAGUCCCGUACGGAACG	≤ 0.5
GUUCCGUUGCUGUAAUGGUAACGCGUCUGCCUCCUAAGGAGUAGACUGCGGGUUCGAGUCCCGUACGGAACG	≤ 0.5
GUUCCGUUGCCGUAAUGGUGACGUGUCUCCCUCCUAACGAGAAGACUGCGGGUUCGCGUCCCCUACGGAACG	≤ 0.5
GUUCCGUUGCCGUAAUGGUCACGCGUCCCCCUCCUAAGGAGAAGGCUGCGGGUUCGAGUCCCGUACGGAACG	≤ 0.5
GUUCCGUUGCCGUAAUGGUUACGCGUCUCCCUCCUAAGGAUAAGACUGCGGGUUCGUGUCCCGUACGGAACG	≤ 0.5
GUUCCGUUGCAGUAAUGGUAACGCGUCUCCCUCCUACGGAGAAGACUGGGGGUUCGAGUCCUGUACGGAACG	≤ 0.5

Variant	yeast fitness
GUUCCGUUGCCGUAAUGGUAACGCGUCUCCCUCCUAAGGUGAAGACUGCGGGUUCGAGUCCCGUACGGAACG	0.635
GUUCCGUUGCCGUAAUGGUAACGCGUCUCCCUCCUAUGGAGAAGACUGCGGGUUCGAAUCCCGUACGGAACG	0.608
GUUCCGUUGCCGUAAUGGUAACGCGUCUCCCUCCUAGGGAGAAGACUGCGGAUUGGAAUCCCGUACGGAACG	≤ 0.5
GUUCCGUUGCGGUAAUGGUAUCGCGUCUCCCUCCUAAGGAGAAGCCUGCGGCUUCGGGUCCCGUACGGAACG	≤ 0.5
GUUCCGUUGCCGUAAUGGUAACGCGUCUCCCUCCUCAGGAGAAGACUGCGGGUUCGCGUCCCGUACGGAACG	≤ 0.5
GUUCCGUUGCCGUAAUGGUGACGUGUCUCCCUCCUAACGAGAAGACUGCGGGUUCGAGUCCCGUACGGAACG	0.561
GUUCCGUUGCCGUAAUGGUAACGCGUCUCCCUCCUAAGGUGAAGACUGCAGGUUCGAGUCCCGUACGGAACG	≤ 0.5
GUUCCGUUGCCGUAAUGGUUACGCGUCUCCCUCCUAAGGAGAAGACUGCGGGUUCGAGUGCCGUACGGAACG	0.587
GUUCCGUUGCCGUAAUGGUAACGCGUCUCCCUCCUAAGGAGAUGACUACGAGUUCGAGUCCCGUACGGAACG	≤ 0.5
GUUCCGUUGCGGUAAUGGUAACGCGUCUCCCUCCUAAGGAGAAGUCUGCGGGUUCGAGUCCCGUACGGAACG	≤ 0.5
GUUCCGUUGCUGUAAUGGUAACGCGUCUCGCUCCUAAGGAGAAGACUACGGGUACGAGUCCCGUACGGAACG	0.693
GUUCCGUUGCCGUAUUGGUAACGCGUCUCCCUCCUAAGGAGAAGACUGCGGGUUCGAGUCCCGUACGGAACG	0.691
GUUCCGUUGCCGUAAUGGUAACGCGUCUCCCUCCUGAGGAGAAGACUGCGGGUUCGAGUCCCGUACGGAACG	0.663
GUUCCGUUGCCGUAAUGGUAACGCGUCUCCCUCCUAAGGAGAAGUCUGCGGGUUCGAGUGCCGUAGGGAACG	≤ 0.5
GUUCCGUUGCCGUAAUGGUAACGCGUCUCCCUCCUAAGGAGAAGUCUACGGGUUAGAGUCCCGUACGGAACG	≤ 0.5
GUUCCGUUGCCGUAAUGGUAGCACGUCUCCCUCCUAAGGAGAAGACUGCGGGUUCGAGUCCCGUACGGAACG	≤ 0.5
GUUCCGUUGCCGUAAUGGUAGCGCGUCUCCCUCCUAAGGAGAAGACUGCGGGUUCAAGUCCCGUACGGAACG	≤ 0.5
GUUCCGUUGCUGUAAUGGUAACGCGUGUCCCUCCUAAGGAGGAGACUGCGGGUUUGAGUCCCGUACGGAACG	0.785
GUUCCGUUGCCGUAAUGGUAGUGCGUCUCCCUCCUAAGGAGAAGAUUGCGGGUUCCAGUCCCGUACGGAACG	0.58
GUUCCGUUGCCGUAAUGGUAUGGCGUCUCCCUCCUAAGGAGAAGACUGCGGGUUCGAGUCCCGUACCGAACG	0.765
GUUCCGUUGCCGUAAUGGUGACGCGUCUCCCUCCUAAGGAGAAGACUGCGGGUUCGAGUCCCGUAUGGAACG	≤ 0.5
GUUCCGUUGCCGUAAUGGUAGCGCGUCUCACUCCUAACGAGAAGAUUGCGGGUUCGAGUCCCGUACGGAACG	0.681
GUUCCGUUGCCGUAAUGGUAACGCGUCUCCCUCCUUAGGAGAAGACUGCGGGUUCGAGUCCCGUAUGGACCG	≤ 0.5
GUUCCGUUGCCGUAAUGGUAACGCGUCUCCCUCCUAAGGAGAAGACUGCGGGUUCGGGUCCCGUUCGGAACG	≤ 0.5
GUUCCGUUGCCGUAAUGGUAACGCGUCUCCCUCCUAAGGAGAAGUCUGCGGGGUCGAGUCCCGUACGGAACG	≤ 0.5

Variant	yeast fitness
GUUCCGUUGCGGUAAUGGUAACGGGUCUCCCUCCUAAGGAGAAGACUGCGGGUUCGAGUCCCGUACGGAACG	0.577
GUUCCGUUGCCGUAAUGGUAACGCGUCUCCCUCCUAAGGAGAAGACUGCGGGUUCGAGUCCCGUACGGACCG	0.689
GUUCCGUUGCCGUAUUGGUAACGCGUCUCCCUCCUAUGGAGAAGCCUGCGGCUUCGAGUCCCGUACGGAACG	0.606
GUUCCGUUGCCGUAGUGGUAACGCGUCUCCCUCCAAAGGAGAAAACUGCGGGUUCGAGUCACGCACGGAACG	≤ 0.5
GUUCCGUUGCCGUAAUGGUAACGCGUCUCCCUCCUAAGGAGAAGACUGCGGGUUCGUGUCCCGUACGGAACG	0.548
GUUCCGUUGCCGUAAUGGUAACGCGUCUCCCUCCUAAGGAGAAGACUGCGGGUUCGGGUCCCGUACGGAACG	0.604
GUUCCGUUGCCGUAAUGGUAUCGCGUCUCCCUCCUAAGGAGAAGACUGCGGGUUCGAGUCCCGUACGGAACG	0.675
GUUCCGUUGCCGUAGUGGUAACGCGUCUCCCUCCAAAGGAGAAAACUGCGGGUUCGAGUCCCGUACGGUACG	≤ 0.5
GUUCCGUUGCCGUAAUGGUCACGCGUCUCCCUCCUAAGGAGAAGACUGCGGGUUCGAGUCCCGUACGGAACG	0.631
GUUCCGUUGCCGUAAUGGUAACGCGUCUCCCUCCUGAGGAGAAGACUGCGGGUUCGUGUCCCGUACGGAACG	≤ 0.5
GUUCCGUUGCCGUAAUGGUUAAGCGUCUCCCUCCUAAGGAGAAGACUGCGGGUUCGAGUCCCGUACGGAACG	≤ 0.5
GUUCCGUUGCCGUAAUGGUAACGCGUCUCCCUCCUCAGGAGAAGACUGCGGGUUUGAGUCCCGUACGGAACG	≤ 0.5
GUUCCGUUGCCGUAAUGGUACCGCGUAUCCCUCAUAAGGAGAAGACUGGGGGUUCGAGUCCCGUGCGGAACG	≤ 0.5
GUUCCGUUGCCGUAAUGGUAACGCGUCUCCCUCCUAAGGAGACGACUGCGGGAUCGAGUCCCGUACGGAACG	≤ 0.5
GUUCCGUUGCCGUAAUGGUAACGCGUCUCCCUCCUAAGGAGAAGCCUGCGGGUUCGAGUCCCGUACGGAACG	0.626
GUUCCGUUGCGGUAAUGGUAACGCGUCUCCCUCCUAAGGAGAAGACUGCGGGUUGGAGUCCUGUACGGAACG	0.62
GUUCCGUUGCGGUAAUGGUAAUGCGUCUCCCUCGUAAGGAGAAGACUGCGGGUUCGAGUCCCGUACGGCACG	0.589
GUUCCGUUGCCGUAAUGGUAACGCGUCUCCCUCCUAAGGAGAAGGCUGCGGGUUCGAGUCCCGUCCGGCACG	0.571
GUUCCGUUGCCGUAAUGGUAACGCGUCUCCCUCCUAAGGAGAAGUCUGGGGGUUCGAGUACCGUACGGAACG	≤ 0.5
GUUCCGUUGCCGUAAUGGUAACGCGUCUCCCUCCUAAGGAGAAGACUGCGGGUUCGAGUCCCGUACGGUACG	0.661
GUUCCGUUGCCGUAUUGGUAACGCGUAUCCCUCCUAAGGAGAAGACUGGGGGUUCGAGUCCCGAACGGAACG	≤ 0.5
GUUCCGUUGCAGUAAUGCUAACGUGUCUCCCUCCUAAGGAGAAGACUGCGGGUUCGAGUCCCGUAUGGAACG	0.529
GUUCCGUUGCCGUAGUGGUAACGCGUCUCCCUCCUAAGGAGAAGACUGCGGGUUCGACUCCCGUACGGAACG	0.559
GUUCCGUUGCCGUAAUGGUAACGCGUCUCCCUCCUCAGGAGAAGACUACGGGUUCGAGUCCCGUACGGAACG	≤ 0.5
GUUCCGUUGCCGUAUUGGUAACGCGUCUCCCUCCUAUGGAGAAGACUGCGGGUUCGAGUCCCGUACGGAACG	≤ 0.5
